From ChEMBL document CHEMBL1140901, “Discovery of novel arylethynyltriazole ribonucleosides with selective and effective antiviral and antiproliferative activity” (J Med Chem, 2009)
The source made the active and inactive calls. The calls are words filed in the database; no cut-off is given here.

What was measured:
[1] = Cytotoxicity against human HuH6 cells; assay type: cell-based
How it was run: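 Huh-6 replicon cells were seeded at 15 000/well, handled as for Huh-9-13 (2% FCS DMEM, 3-fold serial dilutions without G418), and incubated 3 days at 37 °C. CC₅₀ is the µM concentration inhibiting Huh cell proliferation by 50%, given as mean ± SE (n ≥ 3).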

Hepatitis C virus [2] = assay: Antiviral activity against HCV in human HuH6 cells assessed as inhibition of replicon replication; assay type: functional, organism-based, Hepacivirus hominis; details: HuH-6
How it was run: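 Huh-6 replicon cells seeded 15 000/well and treated with serial compound dilutions as for Huh-9-13. Incubated 3 days at 37 °C, then lysed in cells-to-cDNA buffer. Replicon RNA quantified by real-time PCR. EC50 is 50% drop in HCV RNA versus untreated control; mean ± SE, n ≥ 3.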

Hepatitis C virus [3] = assay: Antiviral activity against HCV in human HuH5.2 cells assessed as inhibition of replicon replication; assay type: functional, organism-based, Hepacivirus hominis; details: Huh-5-2
How it was run: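 Huh-5-2 replicon cells seeded 5000/well in DMEM with 2% FCS and 250 µg/mL G418. After 24 h at 37 °C, 3-fold serial dilutions given in DMEM without G418. Incubated 4 days at 37 °C. Replicon read as luciferase activity (Steady-Glo). EC50 is 50% inhibition of replication; mean ± SE, n ≥ 3.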

Hepatitis C virus [4] = assay: Antiviral activity against HCV in human Huh9.13 cells assessed as inhibition of replicon replication; assay type: functional, organism-based, Hepacivirus hominis
How it was run: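 Huh-9-13 replicon cells seeded 5000/well in DMEM with 2% FCS and 1000 µg/mL G418. After 24 h at 37 °C, 3-fold serial dilutions given without G418 for 4 days. Cells washed and lysed, replicon RNA quantified by real-time PCR. EC50 is 50% drop in HCV RNA versus untreated control; mean ± SE, n ≥ 3.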

[5] = Cytotoxicity against human Huh-9-13 cells; assay type: cell-based
How it was run: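 Huh-9-13 replicon cells were seeded at 5000/well in DMEM with 2% FCS and 1000 µg/mL G418 and incubated 24 h at 37 °C. They then received 3-fold serial compound dilutions in G418-free medium for 4 days at 37 °C. CC₅₀ is the µM concentration inhibiting Huh cell proliferation by 50%, given as mean ± SE (n ≥ 3).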

[6] = Cytotoxicity against human HuH5.2 cells; assay type: cell-based, Huh-5-2
How it was run: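 Huh-5-2 replicon cells were seeded at 5000/well in DMEM with 2% FCS and 250 µg/mL G418 and kept 24 h at 37 °C (5% CO₂). They were then exposed to 3-fold serial dilutions in medium without G418 for 4 days at 37 °C. CC₅₀ is the µM concentration inhibiting Huh cell proliferation by 50%, given as mean ± SE (n ≥ 3).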

MIA PaCa-2 [7] = assay: Antiproliferative activity against human MIAPaCa2 cells by MTT assay; assay type: functional, cell-based
How it was run: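 MiaPaCa-2 pancreatic cancer cells in DMEM with 10% FBS, seeded at 15 000/well and allowed to attach overnight. Medium was then replaced with fresh medium containing compound, or medium alone as control. Cells were incubated for 48 h at 37 °C with 5% CO₂, and viable cells were counted by MTT colorimetric assay.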

MIA PaCa-2 [8] = assay: Antiproliferative activity against human MIAPaCa2 cells after 2 days by MTT assay; assay type: functional
How it was run: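 MiaPaCa-2 cells in DMEM with 10% FBS, seeded 15 000/well and left to attach overnight. Medium then replaced with compound at different concentrations, untreated medium as control. Incubated 48 h at 37 °C, 5% CO2. Viable cells read by MTT colorimetric assay.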

MIA PaCa-2 [9] = assay: Induction of apoptosis in human MIAPaCa2 cells assessed as increase in caspase 3/7 activation after 48 hrs; assay type: functional
How it was run: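 MiaPaCa-2 cells seeded 15 000/well; 24 h later treated 48 h. Caspase-3/7 measured by cleavage of fluorogenic Z-DEVD-R110 substrate (Apo-ONE reagent). Reagent incubated 30 min at room temperature, then fluorescence read. Triplicate; mean ± SE, n = 3.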

MIA PaCa-2 [10] = assay: Cell clycle arrest in human MIAPaCa2 cells assessed as increase in sub-G1/G0 fraction after 48 hrs by flow cytometry analysis; assay type: functional
How it was run: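 MiaPaCa-2 cells seeded at 10⁶ per 10 cm dish and left overnight. Treated 48 h, untreated as negative control. Cells trypsinised, fixed overnight in cold 70% ethanol at 4 °C, treated with RNase (500 µg/mL) and stained with propidium iodide (50 µg/mL). Sub-G1/G0 ratio read by flow cytometry on 10⁶ cells. Run in triplicate.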

MIA PaCa-2 [11] = assay: Antitumor activity against human MIAPaCa2 cells transfected mouse assessed as reduction of tumor volume at 150 mg/kg, ip administered every 3 days for 4 weeks measured after 2 weeks; assay type: functional; parameters: scale not given: the % may be the effect or the level left; details: route intraperitoneal
How it was run: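 Male nude mice, 6 weeks old, inoculated subcutaneously with about 1 × 10⁷ MiaPaCa-2 cells plus 0.1 mL Matrigel. At 100 mm³ tumours, mice randomised; untreated mice served as control; five per group. Tumour volume measured weekly as length × width × depth × 0.5236. Mean ± SE, Student's t test.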

MIA PaCa-2 [12] = assay: Induction of apoptosis in human MIAPaCa2 cells assessed as increase in DNA/histone nucleosome release into cytoplasm after 48 hrs by ELISA; assay type: functional
How it was run: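 MiaPaCa-2 cells seeded 15 000/well for 24 h, then treated 48 h, untreated as control. Lysate supernatant captured on streptavidin plate with biotin anti-histone and peroxidase anti-DNA antibodies, 2 h at room temperature. After washing, peroxidase substrate added for 20 min, read at 405/490 nm. Result given as fold absorbance over control. Triplicate.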

SMILES	CC50 [1]	EC50 (Hepatitis C virus [2])	EC50 (Hepatitis C virus [3])	EC50 (Hepatitis C virus [4])	CC50 [5]	CC50 [6]	Activity (MIA PaCa-2 [7])	inhibition (INH) (MIA PaCa-2 [8])	fold change (FC) (MIA PaCa-2 [9])	fold change (FC) (MIA PaCa-2 [10])	Activity (MIA PaCa-2 [11])	fold change (FC) (MIA PaCa-2 [12])
COC(=O)c1nc(C#CC2(O)CCCC2)n([C@@H]2O[C@H](COC(C)=O)[C@@H](OC(C)=O)[C@H]2OC(C)=O)n1	> 105 µM	25.1 µM	52.3 µM	54.3 µM	> 105 µM	> 105 µM	–	–	–	–	–	–
NC(=O)c1nc(C#Cc2ccc(C(F)(F)F)cc2)n(COCCO)n1	87.5 µM	50.8 µM	14.1 µM	36.7 µM	79 µM	–	inactive	–	–	–	–	–
NC(=O)c1ncn([C@@H]2O[C@H](CO)[C@@H](O)[C@H]2O)n1 [RIBAVIRIN]	> 100 µM	33 µM	28.7 µM	84 µM	229 µM	–	–	–	–	–	–	–
Nc1ccn([C@@H]2O[C@H](CO)[C@@H](O)C2(F)F)c(=O)n1 [GEMCITABINE]	–	–	–	–	–	–	–	29%	2	–	–	–
COC(=O)c1nc(C#Cc2ccc(C(F)(F)F)cc2)n([C@@H]2O[C@H](COC(C)=O)[C@@H](OC(C)=O)[C@H]2OC(C)=O)n1	–	–	–	–	–	–	–	59%	6.8	3	60%	3
NC(=O)c1nc(C#Cc2ccc(C(F)(F)F)cc2)n([C@@H]2O[C@H](CO)[C@@H](O)[C@H]2O)n1	> 120 µM	43.7 µM	17.7 µM	19.4 µM	> 120 µM	82.5 µM	–	–	–	–	–	–
NC(=O)c1nc(C#Cc2ccc(F)cc2)n(COCCO)n1	132 µM	95.3 µM	72.3 µM	125 µM	> 160 µM	> 160 µM	–	–	–	–	–	–
NC(=O)c1nc(C#Cc2ccccc2)n(COCCO)n1	> 170 µM	112 µM	62.9 µM	> 164 µM	> 170 µM	> 170 µM	–	–	–	–	–	–
